# HSF1 inhib: HSF1 inhibitors in luciferase reporter cells, primary screen, cell-based, NIH3T3, luminescence; AID 2098, 2009; NIH3T3-HGL HSE-luciferase, MG132-induced, luminescence 8 h; active compounds read low; 300,000 compounds, 0.77% hits; activity change, negative = inhibition, % at 7.5 µM (by protocol);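 active means more than half of replicate wells show activity change below -50%, luminescence cut by over half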;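 further: luciferase reports HSF-1 transcriptional activity via heat shock element; 0% = median of DMSO wells and -100% = zero luminescence signal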
# T cruzi inh: inhibitors of intracellular T. cruzi growth, primary screen, luminescence, NIH3T3 host cells; T. cruzi beta-gal in NIH3T3, 90 h; 300,000 compounds, 1.4% hits; inhibition, % (test concentration not listed); AID 1885, 2009;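 active means mean inhibition across valid replicates above about 55%, limit read from the data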;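 further: signal also drops with host cell toxicity which is not excluded here; 0% = plate median of DMSO wells and 100% = zero luminescence signal; higher percent means less beta-gal luminescence so fewer parasites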
#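 System: mouse NIH/3T3 fibroblasts infected with β-gal-expressing T. cruzi Tulahuen C4 / Input: NIH/3T3 cells, 5,000 per well / Buffer or medium: Low-serum DMEM with 2% FBS / Probe or stimulus: 5000 reporter trypomastigotes per well / Schedule: ≥90 h infection period, 3 h prior cell attachment / Measured by: GalScreen luminescence, 60 min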
# Hsp70 activator: Hsp70 transcriptional activators, primary screen, cell-based, HeLa, Hsp70 promoter luciferase, luminescence, 10 µM. HeLa Hsp70 promoter luciferase reporter; scaled: vehicle 0, proteasome-inhibitor control 100%. activation, % at 10 µM. 200,000 compounds, 0.04% hits. AID 1203, 2008;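 active means activation above the mean across all tested compounds plus 3 SD, cutoff set per campaign, cut at about 5.5% in these data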;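 further: 100% = MG132 at 30 µM as the positive control and 0% = DMSO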
# Lmaj promast: Leishmania major promastigote growth inhibition, primary screen; Leishmania major promastigotes, resazurin fluorescence viability; inhibition, % at 10 µM; 200,000 compounds, 9% hits; in the data active means inhibition above about 50%;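 further: promastigotes grown with compound for 44 hours at 28 °C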
# HSF-1 act: HSF-1 activators, primary screen, NIH3T3-HGL cells, MG132 stress, luminescence, single point; 300,000 compounds, 1.7% hits; activation, % at 9 µM; AID 504408, 2011; NIH3T3-HGL HSF-1 luciferase reporter, 8 h; 100% = twice DMSO control signal;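 active means mean replicate activation of at least 50% with a set share of replicates each reaching 50%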;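 further: 0% = median of the neutral control wells and 100% = twice that signal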
# An asterisk follows results filed as active; u = inconclusive; x = no result given. The sample as a whole holds a higher share of hits than the screen did.
SMILES,HSF1 inhib,T cruzi inh,Hsp70 activator,Lmaj promast,HSF-1 act
Cc1cc(C(=O)NC2CCCN(Cc3ccccc3F)C2)n[nH]1 (configuration not stated),-6,6,x,x,-16
CCCC(c1nnnn1C(C)(C)CC)N1CCN(C2CCCC2)CC1 (configuration not stated),x,x,0,20,x
Brc1ccc(OCCN2CCOCC2)cc1,3,-4,x,x,-14
O=C1N(Cc2cccc(Cl)c2)C[C@@H]2C[C@@H](c3c[nH]c4ccccc34)N3CCC[C@@]123,3,58*,0,4,17
Cc1ccc(Cn2c(=N)n(CC(=O)c3ccccc3)c3ccccc32)cc1,u,-2,0,100*,-64
COC(=O)c1cc(C(=O)OCC(=O)N(C)c2ccccc2)cc([N+](=O)[O-])c1,-11,-12,x,x,-4
CC(CN1CCOCC1)OC(=O)C(c1ccccc1)c1ccccc1 (configuration not stated),-63*,8,0,6,-73
N/C(=N\OC(=O)c1ccc(Cl)cc1Cl)c1ccccn1,-65*,-1,-1,4,-74
O=[N+]([O-])c1ccc(N/N=C/c2cccnc2)cc1,-3,21,x,x,11
Fc1cccc2sc(Nc3nnc(-c4ccco4)o3)nc12,-1,23,0,-3,29
CSc1nc(N(C)C)c2ccccc2n1,-4,-12,0,4,-9
O=C(CSc1ccc(-c2nc3ccccc3[nH]2)cn1)Nc1ccc(S(=O)(=O)NC2CC2)cc1,26,7,0,-3,51*
CCOC(=O)c1ccc(NC(=O)CSc2nncn2-c2cccnc2)cc1,-7,5,x,x,-15
Cc1cc(C(=O)OCC(=O)NCc2ccc(Cl)cc2)c(C)o1,-7,3,0,-4,4
O=C(NCc1ccccc1)c1ccc(Cl)cc1,0,-12,x,x,0
CCN(CC)CCCN(Cc1cc2cc3c(cc2[nH]c1=O)OCO3)C(=S)Nc1ccccc1,-1,4,0,1,-15
COc1ccc(S(=O)(=O)N2CCCCCC2)cc1NC(=O)c1c2c(nc3ccccc13)CCN(Cc1ccccc1)C2,-2,53,0,54*,-3
COc1ccc(N(C(=O)/C=C/C(=O)Nc2cc(C)on2)C(C(=O)NC2CCCC2)c2ccccc2C)cc1 (configuration not stated),14,-16,0,97*,15
Cc1ccc(S(=O)(=O)c2c(N)n(CC3CCOC3)c3nc4ccccc4nc23)cc1 (configuration not stated),17,20,0,60*,25
COc1cccc(CNc2ccccn2)c1O,9,3,x,x,37
Cc1cccc(CN2CCN(CC(=O)NCCCN3CCN(c4ccc(F)cc4)CC3)C2=O)c1,-1,18,0,95*,14
COc1ccc(-c2onc(C)c2-c2cnn(-c3ccccc3)c2)c(O)c1C,x,19,0,84*,x
Cc1ccccc1-n1c(SC(C)C(=O)N2CCN(C)CC2)nc2ccccc2c1=O (configuration not stated),-2,7,0,-5,-4
Cc1ccc([N+](=O)[O-])c(OCCCN2CCC(Cc3ccccc3)CC2)c1,-60*,44,x,x,-71
NC(=S)c1c(Cl)cc(C(F)(F)F)cc1Cl,-4,-14,x,x,29
SMILES,HSF1 inhib,T cruzi inh,Hsp70 activator,Lmaj promast,HSF-1 act
Cc1cc(Nc2ccccc2)n(-c2ccccc2)n1,9,8,0,7,6
Cc1ccc(-c2nnn3c2nc(NCCc2ccc(S(N)(=O)=O)cc2)c2ccccc23)cc1,-37,-10,0,73*,-38
CCN(Cc1ccccc1)C(=O)CN1C(=O)NC2(CC(C)CC(C)(C)C2)C1=O (configuration not stated),-6,16,x,x,3
C=CCn1cc(/C=N/NC(=O)COc2cccc3cccnc23)c2ccccc21,2,3,0,3,-10
COc1cccc(C(=O)Oc2ccccc2/C=C\C(=O)c2cc3ccccc3o2)c1,129,16,0,100*,131*
CCCC(=O)Nc1ccc(Cl)c(NC(=S)NC(=O)C(C)C)c1,-5,14,0,100*,-2
CCC(C)N(C)C1CCN(C(=S)Nc2cccc(OC)c2)CC1 (configuration not stated),-4,8,0,11,-15
O=S(=O)(c1ccccc1F)N(Cc1ccco1)Cc1nnc(-c2ccccc2Br)o1,x,x,0,65*,x
O=C(NCc1cccc(Cl)c1)c1ccc(CS(=O)Cc2ccc(Cl)cc2)o1 (configuration not stated),3,-9,x,x,16
COc1ccc(-c2csc(N(CCCN(C)C)C(=O)c3cccs3)n2)cc1,-1,66*,0,92*,22
Cc1sc2nc(-c3cccnc3)nc(Cl)c2c1-c1ccccc1,13,20,0,61*,6
CC(=O)c1cc(C#N)c(NCc2ccccc2)nc1C,2,13,0,4,26
CCOc1ccc(C(C)=O)cc1CSC(=N)N,-4,-12,0,-2,-7
CCOC(=O)Cn1c(-c2ccc(OC)cc2)c(-c2ccc(OC)cc2)nnc1=O,3,4,x,x,1
CCCCNC(=O)c1ccc(NC(=O)C2CCCO2)cc1 (configuration not stated),-5,-2,0,17,7
CCN1CCN(CCOc2ccc(Cl)cc2)CC1,4,67*,0,78*,-10
CC(Sc1nnc(-c2ccc(Cl)cc2Cl)n1Cc1ccccc1)C(=O)Nc1nccs1 (configuration not stated),6,22,0,65*,-16
CCOC(=O)CSc1nc(-c2ccncc2)ccc1C#N,30,10,0,27,64*
Cc1ccc(N=c2oc3cc(O)ccc3cc2C(N)=O)cc1,9,60*,0,18,42
COc1cc(CC(=O)OCc2ccccc2F)cc(OC)c1OC,10,-10,x,x,6
Cc1ccc(NC(=O)c2ccc3snnc3c2)cc1,46,-12,0,14,29
Cc1ccc(SCCCCN2CCOCC2)cc1,113,-2,x,x,141*
COc1ccc(-n2nc([N+](=O)[O-])c(=NCCC3=CCCCC3)n2O)cc1,11,91*,0,82*,10
CCOC(=O)C1CCN(CCC(=O)Nc2cc(C)ccc2C)CC1,6,1,x,x,15
CC1(C)CC(=O)C2=C(C1)Nc1ccccc1NC2c1ccc([N+](=O)[O-])cc1 (configuration not stated),1,10,x,x,-16
CCN(c1ccccc1)S(=O)(=O)c1ccc(C(=O)Nc2nnc(COC)o2)cc1,-2,-3,0,3,6
O=C(Nc1nnc(-c2ccccc2Cl)s1)C1CCN(S(=O)(=O)c2ccc(Cl)cc2)CC1,13,-3,0,-1,56*
CC(Oc1ccc(Cl)cc1Cl)C(=O)NNC(=O)C(=O)N1CCCCC1 (configuration not stated),-1,-3,0,60*,1
Oc1ccc(C[C@H]2CNCCN2CC2(c3ccccc3)CC2)cc1,-5,-16,x,x,-11
COc1ccc(CNCc2ccco2)cc1OCc1ccccc1,11,-9,0,100*,14

# Assay outcomes: PubChem, several laboratories
